Published values pooled from the literature.

| SMILES | test system | setting | Tmax |
| --- | --- | --- | --- |
| CC(C)n1cc(C#N)c2cc(-n3cc(C(=O)O)cn3)ccc21 | human, plasma | oral, 600 mg, multiple doses, once daily, steady state | 3.5 h |
| C=CC(=O)N(C)CCOc1c(N)ncnc1-c1cc(F)cc(NC(=O)c2ccc(C3CC3)cc2F)c1C | human, blood | oral, 5 mg, single dose, healthy volunteers | 0.52 h |
| Cn1cc(-c2ccc(S(=O)(=O)[C@@H]3C[C@@H](C(=O)NC4(C#N)CC4)N(C(=O)C4(C(F)(F)F)CC4)C3)c(C(F)(F)F)c2)cn1 | human, plasma | oral, 600 mg, single dose, fasted, healthy volunteers | 3.5 h |
| CO[C@@H]1[C@H](OC(=O)N2CC(CCN3CCOCC3)C2)CC[C@]2(CO2)[C@H]1[C@@]1(C)O[C@@H]1CC=C(C)C | human, plasma | subcutaneous, 3.6 mg, single dose, healthy volunteers | 0.25 h |
| c1cnc2ccc(Nc3nc(NC4CC4)c4nc[nH]c4n3)cc2c1 | human, plasma | oral, 200 mg/m², patients | 5.7 h |
| CCc1nc2c(C)cc(N3CCN(CC(=O)N4CC(O)C4)CC3)cn2c1N(C)c1nc(-c2ccc(F)cc2)c(C#N)s1 | human, plasma | oral, 1000 mg, fed, healthy volunteers | 2 h |
| COc1cc(N2CCC(N3CCN(C)CC3)CC2)ccc1Nc1ncnc(Nc2ccccc2S(=O)(=O)C(C)C)n1 | human, plasma | oral, 125 mg, multiple doses, patients | 2.97 h |
| CC(C)(Sc1ccncc1-c1ccc(C#N)c2ccccc12)C(=O)O | male human, plasma | oral, 1 mg, multiple doses, once daily | 0.5 h |
| CC(C)(O)c1ccccc1-c1ccc2[nH]c(/C=C/c3ccc(C(F)(F)F)cc3)nc2c1 | male human, plasma | oral, 120 mg, single dose, fasted | 3 h |
| NS(=O)(=O)NCCNc1nonc1C(=NO)Nc1ccc(F)c(Br)c1 | human, plasma | oral, 300 mg, multiple doses, twice daily, steady state, patients | 2 h |
| CCO[C@H]1CCN(Cc2c(OC)cc(C)c3[nH]ccc23)[C@H](c2ccc(C(=O)O)cc2)C1 | human, plasma | oral, 25 mg, multiple doses, twice daily, patients | 2 h |
| C[C@@]1(c2cc(NC(=O)c3ccc(C#N)cn3)ccc2F)C=CSC(N)=N1 | human, plasma | oral, 3 mg, single dose | 1.25 h |
| C[C@@H](Nc1cc(F)cc(F)c1)c1cc(C(=O)N(C)C)cc2c(=O)cc(N3CCOCC3)oc12 | human, plasma | oral, 360 mg, single dose, patients | 1.53 h |
| Cc1nc(NC(=O)N2CCC[C@H]2C(N)=O)sc1-c1ccnc(C(C)(C)C(F)(F)F)c1 | human, plasma | oral, 400 mg, patients | 2 h |
| COc1ccc([C@@H]2CN(C(=O)[C@@H](O)CO)C[C@@]2(C)[C@@H](C)O)cc1OC1CN(c2ccc(C)cn2)C1 | human, plasma | oral, 40 mg, single dose, healthy volunteers | 3.88 h |
